The structures appear in SMILES notation.

Assay type in all cases: functional, A2780 ADR
Experiment [1] is described as follows: Reversal of multidrug resistance in human 2780AD cells assessed as [3H]vincristine accumulation at 0.1 ug/mL after 2 hrs relative to control. The gist of the method: (§1)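 Multidrug-resistant human ovarian cancer 2780AD cells were exposed to taxoids at 0.1, 1 or 10 µg/mL. Radiolabelled vincristine accumulated in the cells was measured as dpm/well, using means of triplicate determinations. Results are expressed as % of vincristine accumulated relative to the control experiment. They were also scored on a seven-level index according to the range of relative accumulation.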

Experiment [2] is described as follows: Reversal of multidrug resistance in human 2780AD cells assessed as [3H]vincristine accumulation at 1 ug/mL after 2 hrs relative to control. The gist of the method:
as §1

Experiment [3] is described as follows: Reversal of multidrug resistance in human 2780AD cells assessed as [3H]vincristine accumulation at 10 ug/mL after 2 hrs relative to control. The gist of the method:
as §1

Experiment [4] can be described thus: Reversal of multidrug resistance in human 2780AD cells assessed as [3H]vincristine accumulation at 0.1 ug/mL after 2 hrs relative to verapamil.
The nature of experiment [5]: Reversal of multidrug resistance in human 2780AD cells assessed as [3H]vincristine accumulation at 1 ug/mL after 2 hrs relative to verapamil.
Experiment [6] in a line: Reversal of multidrug resistance in human 2780AD cells assessed as [3H]vincristine accumulation at 10 ug/mL after 2 hrs relative to verapamil.

`C=C1[C@@H](OC(C)=O)CC[C@@]2(C)C[C@H](OC(C)=O)C3=C(C)C[C@H](OC(C)=O)[C@@H]([C@@H](OC(C)=O)[C@H]12)C3(C)C` [TAXUYUNNANINE C]: the Activity stood at 105% in experiment [1]; 155% in experiment [2]; 244% in experiment [3]; 91% in experiment [4]; 97% in experiment [5]; 78% in experiment [6].
Turning to `C=C1[C@@H](OC(C)=O)CC[C@@]2(C)C[C@H](OC(C)=O)C3=C(C)C[C@H](OC(=O)C(C)C)[C@@H]([C@@H](OC(C)=O)[C@H]12)C3(C)C`, the Activity in experiment [1] is listed as 96%; in experiment [2] it was 195%; in experiment [3] it was 522%; in experiment [4], 82%; in experiment [5], 95%; in experiment [6] it was 98%.
For `COc1ccc(CCN(C)CCCC(C#N)(c2ccc(OC)c(OC)c2)C(C)C)cc1OC` (configuration not stated) [VERAPAMIL], the Activity in experiment [1] stood at 117%; in experiment [2] it was 207%; in experiment [3], 531%.
With `C=C1[C@@H](OC(C)=O)CC[C@@]2(C)C[C@H](OC(C)=O)C3=C(C)C[C@H](OC(=O)CC)[C@@H]([C@@H](OC(C)=O)[C@H]12)C3(C)C`, the Activity in experiment [1] is on record as 119%; in experiment [2], 295%; in experiment [3], 770%; in experiment [4], 102%; in experiment [5], 134%; in experiment [6], 145%.
For the molecule `C=C1[C@@H](OC(C)=O)CC[C@@]2(C)C[C@H](OC(C)=O)C3=C(C)C[C@H](OC(=O)C(C)C(C)O)[C@@H]([C@@H](OC(C)=O)[C@H]12)C3(C)C` (some centres not stated) [YUNNANXANE], the Activity in experiment [1] stood at 112%; in experiment [2] it was 150%; in experiment [3], 234%; in experiment [4], 97%; in experiment [5], 94%; in experiment [6], 75%.

Source of the values: ChEMBL document CHEMBL1146459, “Production of biologically active taxoids by a callus culture of Taxus cuspidata” (2004).
